Assay results reported in ChEMBL document CHEMBL4177526, “Discovery and structure activity relationship of the first potent cryptosporidium FIKK kinase inhibitor” (Bioorg Med Chem, 2017).

What was measured:
[1] = biological target: Mitogen-activated protein kinase kinase kinase kinase 2 (Homo sapiens) (UniProt Q12851); assay: Inhibition of human GCK (2 to 812 residues) assessed as residual activity at 500 nM in presence of 33P-ATP by filter binding assay relative to control
[2] = biological target: Tau-tubulin kinase 2 (Homo sapiens) (UniProt Q6IQ55); assay: Inhibition of human TTBK2 (1 to 450 residues) assessed as residual activity at 500 nM in presence of 33P-ATP by filter binding assay relative to control
Tau-tubulin kinase 2 (Homo sapiens), sequence (Q6IQ55 whole entry, the tested form may be a part): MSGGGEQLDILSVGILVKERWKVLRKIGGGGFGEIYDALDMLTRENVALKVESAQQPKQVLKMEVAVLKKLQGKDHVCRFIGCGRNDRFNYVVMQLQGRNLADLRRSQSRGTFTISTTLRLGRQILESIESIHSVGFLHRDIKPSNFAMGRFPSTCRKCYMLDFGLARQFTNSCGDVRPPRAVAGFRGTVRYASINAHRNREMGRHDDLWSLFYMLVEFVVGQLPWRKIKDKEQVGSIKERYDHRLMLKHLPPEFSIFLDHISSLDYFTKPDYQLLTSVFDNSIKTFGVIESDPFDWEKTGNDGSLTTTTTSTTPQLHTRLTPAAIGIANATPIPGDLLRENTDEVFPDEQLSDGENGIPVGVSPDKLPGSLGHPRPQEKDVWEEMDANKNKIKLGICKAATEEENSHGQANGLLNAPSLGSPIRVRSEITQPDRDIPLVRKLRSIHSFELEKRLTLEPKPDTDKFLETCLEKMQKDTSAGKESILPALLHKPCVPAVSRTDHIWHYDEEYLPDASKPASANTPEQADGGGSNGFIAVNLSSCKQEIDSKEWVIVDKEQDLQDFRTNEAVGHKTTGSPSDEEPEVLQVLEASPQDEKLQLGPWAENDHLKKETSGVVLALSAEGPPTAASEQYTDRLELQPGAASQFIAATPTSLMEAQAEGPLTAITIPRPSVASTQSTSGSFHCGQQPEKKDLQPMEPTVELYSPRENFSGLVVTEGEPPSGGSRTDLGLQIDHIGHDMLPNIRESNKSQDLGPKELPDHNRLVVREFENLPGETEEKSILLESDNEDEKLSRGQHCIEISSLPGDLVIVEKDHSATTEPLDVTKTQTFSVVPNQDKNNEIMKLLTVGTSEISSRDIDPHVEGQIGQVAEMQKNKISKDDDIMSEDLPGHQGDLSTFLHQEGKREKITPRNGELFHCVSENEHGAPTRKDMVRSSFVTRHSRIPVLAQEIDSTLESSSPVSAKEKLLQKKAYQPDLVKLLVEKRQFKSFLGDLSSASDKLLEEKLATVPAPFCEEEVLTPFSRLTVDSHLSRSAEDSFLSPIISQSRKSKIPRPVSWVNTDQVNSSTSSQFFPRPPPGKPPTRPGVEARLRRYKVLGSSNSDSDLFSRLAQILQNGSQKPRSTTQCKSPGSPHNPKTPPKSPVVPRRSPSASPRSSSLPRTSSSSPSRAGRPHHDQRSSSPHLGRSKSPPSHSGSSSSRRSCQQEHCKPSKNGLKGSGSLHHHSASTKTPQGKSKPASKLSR

[3] = biological target: Calcium/calmodulin-dependent protein kinase kinase 2 (Homo sapiens) (UniProt Q96RR4); assay: Inhibition of human CAMKKbeta (1 to 541 residues) assessed as residual activity at 500 nM in presence of 33P-ATP by filter binding assay relative to control
[4] = biological target: Protein kinase C zeta type (Homo sapiens) (UniProt Q05513); assay: Inhibition of human PKCzeta (2 to 592 residues) assessed as residual activity at 500 nM in presence of 33P-ATP by filter binding assay relative to control
Protein kinase C zeta type (Homo sapiens), sequence (Q05513 whole entry, the tested form may be a part): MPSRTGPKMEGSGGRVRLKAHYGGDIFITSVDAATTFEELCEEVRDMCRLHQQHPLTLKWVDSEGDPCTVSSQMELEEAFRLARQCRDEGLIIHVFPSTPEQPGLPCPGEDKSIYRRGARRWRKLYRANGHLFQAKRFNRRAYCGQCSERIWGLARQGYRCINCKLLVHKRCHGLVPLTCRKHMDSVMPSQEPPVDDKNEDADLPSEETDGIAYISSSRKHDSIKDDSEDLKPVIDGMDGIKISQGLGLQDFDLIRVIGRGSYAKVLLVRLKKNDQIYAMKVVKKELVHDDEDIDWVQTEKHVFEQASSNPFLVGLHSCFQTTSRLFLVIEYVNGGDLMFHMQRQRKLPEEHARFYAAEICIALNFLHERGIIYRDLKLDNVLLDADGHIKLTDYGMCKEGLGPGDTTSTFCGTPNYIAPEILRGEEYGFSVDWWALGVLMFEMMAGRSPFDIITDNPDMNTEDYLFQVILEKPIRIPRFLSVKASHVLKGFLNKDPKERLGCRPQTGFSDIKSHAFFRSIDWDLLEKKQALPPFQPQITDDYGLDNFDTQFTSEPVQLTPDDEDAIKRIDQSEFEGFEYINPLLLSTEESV

[5] = biological target: MAP/microtubule affinity-regulating kinase 3 (Homo sapiens) (UniProt P27448); assay: Inhibition of human MARK3 (2 to 729 residues) assessed as residual activity at 500 nM in presence of 33P-ATP by filter binding assay relative to control
[6] = biological target: Aurora kinase A (Homo sapiens) (UniProt O14965); assay: Inhibition of human Aurora-A (2 to 403 residues) assessed as residual activity at 500 nM in presence of 33P-ATP by filter binding assay relative to control
Aurora kinase A (Homo sapiens), sequence (O14965 whole entry, the tested form may be a part): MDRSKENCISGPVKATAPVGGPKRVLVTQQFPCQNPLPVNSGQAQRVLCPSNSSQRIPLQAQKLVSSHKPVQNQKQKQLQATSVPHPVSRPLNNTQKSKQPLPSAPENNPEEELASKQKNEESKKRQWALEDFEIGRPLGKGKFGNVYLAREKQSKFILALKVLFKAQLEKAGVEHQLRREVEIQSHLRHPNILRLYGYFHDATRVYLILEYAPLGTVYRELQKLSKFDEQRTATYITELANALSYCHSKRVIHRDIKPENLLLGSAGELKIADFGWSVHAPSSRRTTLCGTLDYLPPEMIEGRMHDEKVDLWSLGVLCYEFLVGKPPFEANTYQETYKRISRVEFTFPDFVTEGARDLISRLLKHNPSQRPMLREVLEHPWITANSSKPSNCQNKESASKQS

[7] = biological target: Mitogen-activated protein kinase 12 (Homo sapiens) (UniProt P53778); assay: Inhibition of human p38gamma (1 to 367 residues) assessed as residual activity at 500 nM in presence of 33P-ATP by filter binding assay relative to control
Mitogen-activated protein kinase 12 (Homo sapiens), sequence (P53778 whole entry, the tested form may be a part): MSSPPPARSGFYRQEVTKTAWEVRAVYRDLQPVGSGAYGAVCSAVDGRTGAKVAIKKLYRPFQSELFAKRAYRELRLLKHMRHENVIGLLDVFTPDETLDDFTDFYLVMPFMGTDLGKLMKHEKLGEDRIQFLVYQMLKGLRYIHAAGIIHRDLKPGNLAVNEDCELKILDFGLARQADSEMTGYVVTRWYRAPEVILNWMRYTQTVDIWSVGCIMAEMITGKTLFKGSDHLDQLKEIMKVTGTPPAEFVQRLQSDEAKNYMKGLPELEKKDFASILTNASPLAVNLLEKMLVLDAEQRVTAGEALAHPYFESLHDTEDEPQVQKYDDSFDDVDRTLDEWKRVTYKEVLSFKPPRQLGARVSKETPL

[8] = biological target: Insulin receptor (Homo sapiens) (UniProt P06213); assay: Inhibition of human IR (1001 to 1382 residues) assessed as residual activity at 500 nM in presence of 33P-ATP by filter binding assay relative to control
[9] = biological target: Dual specificity mitogen-activated protein kinase kinase 1 (Homo sapiens) (UniProt Q02750); assay: Inhibition of human MKK1 (2 to 393 residues) assessed as residual activity at 500 nM in presence of 33P-ATP by filter binding assay relative to control
[10] = biological target: Ephrin type-B receptor 1 (Homo sapiens) (UniProt P54762); assay: Inhibition of human EPHB1 (565 to 984 residues) assessed as residual activity at 500 nM in presence of 33P-ATP by filter binding assay relative to control
Ephrin type-B receptor 1 (Homo sapiens), sequence (P54762 whole entry, the tested form may be a part): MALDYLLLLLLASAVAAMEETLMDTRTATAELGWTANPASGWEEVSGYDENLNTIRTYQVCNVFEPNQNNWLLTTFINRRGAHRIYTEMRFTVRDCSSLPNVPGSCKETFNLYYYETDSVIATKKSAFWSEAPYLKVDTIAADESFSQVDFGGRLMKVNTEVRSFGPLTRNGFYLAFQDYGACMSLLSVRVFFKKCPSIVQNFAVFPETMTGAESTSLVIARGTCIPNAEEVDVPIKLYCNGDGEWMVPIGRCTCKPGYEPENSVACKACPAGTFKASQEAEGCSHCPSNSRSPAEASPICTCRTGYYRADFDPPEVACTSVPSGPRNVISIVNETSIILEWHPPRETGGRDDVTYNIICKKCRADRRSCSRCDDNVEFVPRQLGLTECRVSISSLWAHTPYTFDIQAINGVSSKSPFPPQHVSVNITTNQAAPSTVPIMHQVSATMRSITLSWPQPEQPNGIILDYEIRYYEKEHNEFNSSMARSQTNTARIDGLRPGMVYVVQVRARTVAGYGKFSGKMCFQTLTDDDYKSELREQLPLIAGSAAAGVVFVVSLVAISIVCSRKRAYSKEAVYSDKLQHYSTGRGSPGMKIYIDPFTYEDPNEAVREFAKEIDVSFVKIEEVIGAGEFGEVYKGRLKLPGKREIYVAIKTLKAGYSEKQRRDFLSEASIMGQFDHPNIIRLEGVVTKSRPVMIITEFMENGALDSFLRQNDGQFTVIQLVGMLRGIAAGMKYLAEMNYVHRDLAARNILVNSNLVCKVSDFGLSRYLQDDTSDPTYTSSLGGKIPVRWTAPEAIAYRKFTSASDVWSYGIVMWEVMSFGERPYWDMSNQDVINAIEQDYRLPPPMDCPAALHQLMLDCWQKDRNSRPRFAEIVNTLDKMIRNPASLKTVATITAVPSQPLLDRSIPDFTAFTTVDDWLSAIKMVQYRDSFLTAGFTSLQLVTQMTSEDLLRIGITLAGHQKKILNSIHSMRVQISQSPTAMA

[11] = biological target: Dual specificity tyrosine-phosphorylation-regulated kinase 3 (Homo sapiens) (UniProt O43781); assay: Inhibition of human DYRK3 (1 to 588 residues) assessed as residual activity at 500 nM in presence of 33P-ATP by filter binding assay relative to control
Dual specificity tyrosine-phosphorylation-regulated kinase 3 (Homo sapiens), sequence (O43781 whole entry, the tested form may be a part): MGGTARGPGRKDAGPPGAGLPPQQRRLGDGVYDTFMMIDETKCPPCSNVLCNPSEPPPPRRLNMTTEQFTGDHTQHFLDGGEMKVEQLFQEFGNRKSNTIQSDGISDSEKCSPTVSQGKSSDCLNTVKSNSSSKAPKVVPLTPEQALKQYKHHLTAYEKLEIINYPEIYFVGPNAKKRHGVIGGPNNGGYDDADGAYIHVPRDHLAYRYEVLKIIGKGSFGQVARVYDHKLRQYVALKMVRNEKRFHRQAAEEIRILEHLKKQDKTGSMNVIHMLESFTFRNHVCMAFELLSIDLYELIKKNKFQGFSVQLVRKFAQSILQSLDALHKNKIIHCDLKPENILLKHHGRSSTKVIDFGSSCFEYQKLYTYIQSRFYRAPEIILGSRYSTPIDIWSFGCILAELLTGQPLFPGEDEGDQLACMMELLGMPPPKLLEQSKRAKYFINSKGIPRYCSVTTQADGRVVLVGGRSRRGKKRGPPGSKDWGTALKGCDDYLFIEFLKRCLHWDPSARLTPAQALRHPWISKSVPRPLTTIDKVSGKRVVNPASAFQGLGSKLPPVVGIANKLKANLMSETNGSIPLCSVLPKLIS

[12] = biological target: Mitogen-activated protein kinase 3 (Homo sapiens) (UniProt P27361); assay: Inhibition of human ERK1 (2 to 379 residues) assessed as residual activity at 500 nM in presence of 33P-ATP by filter binding assay relative to control
[13] = biological target: Serine/threonine-protein kinase ULK1 (Homo sapiens) (UniProt O75385); assay: Inhibition of human ULK1 (2 to 1050 residues) assessed as residual activity at 500 nM in presence of 33P-ATP by filter binding assay relative to control
[14] = biological target: Homeodomain-interacting protein kinase 3 (Homo sapiens) (UniProt Q9H422); assay: Inhibition of human HIPK3 (161 to 562 residues) assessed as residual activity at 500 nM in presence of 33P-ATP by filter binding assay relative to control
[15] = biological target: Serine/threonine-protein kinase pim-2 (Homo sapiens) (UniProt Q9P1W9); assay: Inhibition of human PIM2 (2 to 334 residues) assessed as residual activity at 500 nM in presence of 33P-ATP by filter binding assay relative to control
Serine/threonine-protein kinase pim-2 (Homo sapiens), sequence (Q9P1W9 whole entry, looked up, the tested form may be a part): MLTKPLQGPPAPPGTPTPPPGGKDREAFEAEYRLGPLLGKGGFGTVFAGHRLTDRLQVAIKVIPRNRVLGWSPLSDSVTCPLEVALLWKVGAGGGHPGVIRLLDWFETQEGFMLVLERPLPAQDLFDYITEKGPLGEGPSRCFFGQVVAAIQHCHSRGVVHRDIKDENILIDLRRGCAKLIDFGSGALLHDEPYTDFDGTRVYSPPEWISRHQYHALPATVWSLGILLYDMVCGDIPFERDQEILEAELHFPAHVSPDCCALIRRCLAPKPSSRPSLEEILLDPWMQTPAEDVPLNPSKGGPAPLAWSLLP

[16] = biological target: Ribosomal protein S6 kinase alpha-3 (Homo sapiens) (UniProt P51812); assay: Inhibition of human RSK2 assessed as residual activity at 500 nM in presence of 33P-ATP by filter binding assay relative to control
[17] = biological target: MAP kinase-interacting serine/threonine-protein kinase 1 (Homo sapiens) (UniProt Q9BUB5); assay: Inhibition of human MNK1 (2 to 424 residues) assessed as residual activity at 500 nM in presence of 33P-ATP by filter binding assay relative to control
[18] = biological target: Tyrosine-protein kinase CSK (Homo sapiens) (UniProt P41240); assay: Inhibition of human CSK (1 to 450 residues) assessed as residual activity at 500 nM in presence of 33P-ATP by filter binding assay relative to control
[19] = biological target: Ephrin type-A receptor 2 (Homo sapiens) (UniProt P29317); assay: Inhibition of human EPHA2 (591 to 976 residues) assessed as residual activity at 500 nM in presence of 33P-ATP by filter binding assay relative to control
[20] = biological target: Insulin receptor-related protein (Homo sapiens) (UniProt P14616); assay: Inhibition of human IRR (944 to 1236 residues) assessed as residual activity at 500 nM in presence of 33P-ATP by filter binding assay relative to control
[21] = biological target: Mitogen-activated protein kinase 10 (Homo sapiens) (UniProt P53779); assay: Inhibition of human JNK3 (40 to 422 residues) assessed as residual activity at 500 nM in presence of 33P-ATP by filter binding assay relative to control
Mitogen-activated protein kinase 10 (Homo sapiens), sequence (P53779 whole entry, the tested form may be a part): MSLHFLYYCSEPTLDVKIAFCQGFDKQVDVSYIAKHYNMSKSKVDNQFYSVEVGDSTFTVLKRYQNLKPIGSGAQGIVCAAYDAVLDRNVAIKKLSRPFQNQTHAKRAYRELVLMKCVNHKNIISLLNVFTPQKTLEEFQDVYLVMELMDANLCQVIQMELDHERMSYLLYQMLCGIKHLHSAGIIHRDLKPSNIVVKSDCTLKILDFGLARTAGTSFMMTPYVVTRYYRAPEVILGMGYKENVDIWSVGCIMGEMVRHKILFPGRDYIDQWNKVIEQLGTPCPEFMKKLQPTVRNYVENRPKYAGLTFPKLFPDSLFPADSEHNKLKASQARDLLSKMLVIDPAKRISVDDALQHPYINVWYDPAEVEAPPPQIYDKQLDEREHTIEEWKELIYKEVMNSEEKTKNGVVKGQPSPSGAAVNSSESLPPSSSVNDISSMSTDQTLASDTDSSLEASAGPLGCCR

[22] = biological target: Serine/threonine-protein kinase BRSK2 (Homo sapiens) (UniProt Q8IWQ3); assay: Inhibition of human BRSK2 (2 to 674 residues) assessed as residual activity at 500 nM in presence of 33P-ATP by filter binding assay relative to control
[23] = biological target: Receptor-interacting serine/threonine-protein kinase 2 (Homo sapiens) (UniProt O43353); assay: Inhibition of human RIPK2 (2 to 311 residues) assessed as residual activity at 500 nM in presence of 33P-ATP by filter binding assay relative to control
[24] = biological target: Mitogen-activated protein kinase 14 (Homo sapiens) (UniProt Q16539); assay: Inhibition of human p38alpha (1 to 360 residues) assessed as residual activity at 500 nM in presence of 33P-ATP by filter binding assay relative to control
Cryptosporidium parvum = assay: Antiparasitic activity against Cryptosporidium parvum Iowa oocysts infected in human HCT8 cells pretreated prior to infection measured after 48 hrs by fluorescein labeled Vicia villosa lectin/Hoechst 33258 staining based epifluorescence microscopic analysis; format: functional, organism-based; settings: Cryptosporidium parvum, Iowa, HCT-8; read-out: EC50
Procedure, shortened: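 HCT-8 cells grown in RPMI-1640 with 10% heat-inactivated FBS and penicillin. Three-fold compound dilutions in culture medium were added to confluent cells before about 5500 excysted C. parvum Iowa oocysts per well. After 48 h, cells were fixed with 4% paraformaldehyde and permeabilized. Vacuoles were stained with fluorescein-Vicia villosa lectin (1.33 µg/mL, 1 h, 37 °C) and nuclei with Hoechst 33258, then imaged by epifluorescence microscopy.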

## Cc1cccc(-c2nc(N)sc2-c2ccc3ncccc3n2)c1
[1]
  Activity: 133%
[2]
  Activity: 125%
[3]
  Activity: 124%
[4]
  Activity: 123%
[5]
  Activity: 121%
[6]
  Activity: 120%
[7]
  Activity: 116%
[8]
  Activity: 115%
[9]
  Activity: 115%
[10]
  Activity: 110%
[11]
  Activity: 109%
[12]
  Activity: 106%
[13]
  Activity: 106%
[14]
  Activity: 104%
[15]
  Activity: 101%
[16]
  Activity: 100%
[17]
  Activity: 99%
[18]
  Activity: 99%
[19]
  Activity: 99%
[20]
  Activity: 94%
[21]
  Activity: 90%
[22]
  Activity: 89%
[23]
  Activity: 30%
[24]
  Activity: 9%
Cryptosporidium parvum
  EC50: 2600 nM
